Experimental data as given in ChEMBL document CHEMBL1143754, “2-Styrylchromones: novel strong scavengers of reactive oxygen and nitrogen species” (Bioorg Med Chem, 2007).
The source made the active and inactive calls. The rule behind the calls is not given here.

Legend:
Type in all cases: functional
[1] = Hypochlorous acid scavenging activity assessed as inhibition of DHR oxidation
How it was run: (§1)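 HOCl made fresh by bringing 1% NaOCl to pH 6.2 with H2SO4, quantified at 235 nm. Final: DHR 5 µM, HOCl 5 µM in 100 mM phosphate pH 7.4, compounds in ethanol. Run at 37 °C; rhodamine 123 fluorescence (ex 485/em 528 nm) read immediately. % inhibition of DHR oxidation. Lipoic acid control. Four experiments in triplicate.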

[2] = Peroxynitrite scavenging activity assessed as inhibition of DHR oxidation at 62 uM
How it was run: (§2)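 Buffer of 90 mM NaCl, 50 mM Na3PO4, 5 mM KCl, pH 7.4, with 100 µM DTPA. Final: DHR 5 µM, ONOO− 600 nM, compounds in DMSO. 37 °C, fluorescence (ex 485/em 528 nm) after 2 min. % inhibition of DHR oxidation. Ebselen control. Four experiments in triplicate.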

[3] = Superoxide radical scavenging activity at 125 uM by NBT reduction assay
How it was run: (§3)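 Superoxide generated by NADH/PMS at room temperature. Final: NADH 166 µM, NBT 43 µM, PMS 2.7 µM in 19 mM phosphate pH 7.4; compounds in DMSO. NBT reduction to diformazan followed at 560 nm for 2 min. % inhibition. Propyl gallate control. Four experiments in triplicate.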

[4] = Hydrogen peroxide scavenging activity at 250 uM by assessed as inhibition of lucigenin oxidation
How it was run: (§4)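 Chemiluminescence assay of H2O2-induced lucigenin oxidation, 37 °C, 50 mM Tris-HCl pH 7.4. Final concentrations: lucigenin 0.8 mM, 1% H2O2. Compounds in DMSO at various concentrations. Signal read right after the plate goes into the reader. Reported as % inhibition of lucigenin oxidation. Ascorbic acid as positive control. Four experiments, each in triplicate.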

[5] = Hypochlorous acid scavenging activity at 50 uM assessed as inhibition of DHR oxidation; how it was run: as §1
[6] = Singlet oxygen scavenging activity at 100 uM assessed as inhibition of DHR oxidation
How it was run: (§5)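 Singlet oxygen from thermal breakdown of the endoperoxide NDPO2 (1 mM final), with histidine 10 mM and DHR 50 µM in 100 mM phosphate pH 7.4. Compounds in DMSO. After 30 min at 37 °C, rhodamine 123 fluorescence (ex 485/em 528 nm). % inhibition of DHR oxidation. Penicillamine control. Four experiments in triplicate.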

[7] = Nitric oxide scavenging activity assessed as inhibition of DAF2 oxidation at 100 uM
How it was run: (§6)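 NOC-5 (10 µM final) as NO donor, DAF-2 5 µM in 50 mM KH2PO4 pH 7.4, compounds in DMSO. After 30 min at 37 °C, DAF-2T fluorescence read (ex 485/em 528 nm). Value is % inhibition of DAF-2 oxidation. Rutin control.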

[8] = Peroxynitrite scavenging activity assessed as inhibition of DHR oxidation in presence of NaHCo3 at 62 uM
How it was run: (§7)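 Parallel peroxynitrite set with 25 mM NaHCO3 added to mimic physiological CO2. Otherwise the same: 100 µM DTPA phosphate/NaCl/KCl buffer pH 7.4, DHR 5 µM, ONOO− 600 nM, compounds in DMSO. 37 °C, 2 min, fluorescence ex 485/em 528 nm. % inhibition of DHR oxidation. Four experiments in triplicate.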

[9] = Superoxide radical scavenging activity by NBT reduction assay; how it was run: as §3
[10] = Superoxide radical scavenging activity at 100 uM by NBT reduction assay; how it was run: as §3
[11] = Singlet oxygen scavenging activity at 1 mM assessed inhibition of as DHR oxidation; how it was run: as §5
[12] = Nitric oxide scavenging activity assessed as inhibition of DAF2 oxidation at 250 uM; how it was run: as §6
[13] = Peroxynitrite scavenging activity assessed as inhibition of DHR oxidation; how it was run: as §2
[14] = Peroxynitrite scavenging activity assessed as inhibition of DHR oxidation in presence of NaHCo3; how it was run: as §7
[15] = Hydrogen peroxide scavenging activity by assessed as inhibition of lucigenin oxidation; how it was run: as §4
[16] = Singlet oxygen scavenging activity by assessed as inhibition of DHR oxidation; how it was run: as §5
[17] = Nitric oxide scavenging activity assessed as inhibition of DAF2 oxidation; how it was run: as §6
[18] = Singlet oxygen scavenging activity at 500 uM assessed as inhibition of DHR oxidation; how it was run: as §5
[19] = Peroxynitrite scavenging activity assessed as inhibition of DHR oxidation at 500 uM; how it was run: as §2
[20] = Peroxynitrite scavenging activity assessed as inhibition of DHR oxidation in presence of NaHCo3 at 500 uM; how it was run: as §7
[21] = Peroxynitrite scavenging activity assessed as inhibition of DHR oxidation at 150 uM; how it was run: as §2
[22] = Hypochlorous acid scavenging activity at 125 uM assessed as inhibition of DHR oxidation; how it was run: as §1
[23] = Singlet oxygen scavenging activity at 200 uM assessed as inhibition of DHR oxidation; how it was run: as §5
[24] = Peroxynitrite scavenging activity assessed as inhibition of DHR oxidation in presence of NaHCo3 at 150 uM; how it was run: as §7
[25] = Hypochlorous acid scavenging activity at 25 uM assessed as inhibition of DHR oxidation; how it was run: as §1
[26] = Singlet oxygen scavenging activity at 40 uM assessed as inhibition of DHR oxidation; how it was run: as §5
[27] = Nitric oxide scavenging activity assessed as inhibition of DAF2 oxidation at 50 uM; how it was run: as §6
[28] = Hypochlorous acid scavenging activity at 100 uM assessed as inhibition of DHR oxidation; how it was run: as §1

SMILES | IC50 [1] | Activity [4] | IC50 [9] | IC50 [13] | IC50 [14] | IC50 [16] | IC50 [17] | also measured
O=C(O)CCCCC1CCSS1 (stereo not drawn) [LIPOIC ACID, ALPHA] | 2.4 µM | – | – | – | – | – | – | –
O=c1cc(-c2ccccc2)oc2cccc(O)c12 | – | inactive | – | – | – | – | – | Activity [2]: inactive; Activity [3]: inactive; inhibition [5]: 17%; Activity [6]: inactive; Activity [7]: inactive; Activity [8]: inactive
CCCOC(=O)c1cc(O)c(O)c(O)c1 [PROPYL GALLATE] | – | – | 24.6 µM | – | – | – | – | –
O=c1cc(-c2ccc(O)cc2)oc2cc(O)cc(O)c12 [APIGENIN] | 3.9 µM | inactive | – | 76.1 µM | 21.2 µM | – | – | inhibition [10]: 35%; inhibition [11]: 30%; Activity [12]: inactive
O=c1cc(-c2ccc(O)c(O)c2)oc2cc(O)cc(O)c12 [LUTEOLIN] | 7.1 µM | – | 58.5 µM | 0.3 µM | 0.64 µM | 23.4 µM | 2.61 µM | IC50 [15]: 900 µM
O=c1cc(/C=C/c2ccc(O)c(O)c2)oc2cccc(O)c12 | 16.9 µM | – | 80.4 µM | 0.26 µM | 0.51 µM | 4.9 µM | 0.24 µM | IC50 [15]: 48.9 µM
CC(C)(S)[C@@H](N)C(=O)O [PENICILLAMINE] | – | – | – | – | – | 4.9 µM | – | –
O=C1O[C@H]([C@@H](O)CO)C(O)=C1O [ASCORBIC ACID] | – | – | – | – | – | – | – | IC50 [15]: 626 µM
O=c1cc(-c2ccccc2)oc2cc(O)cc(O)c12 [CHRYSIN] | 3.9 µM | inactive | – | 188 µM | 140 µM | – | – | Activity [3]: inactive; Activity [18]: inactive; inhibition [12]: 20%
O=c1cc(/C=C/c2ccc(O)cc2)oc2cc(O)ccc12 | 92 µM | inactive | 66.2 µM | 1.4 µM | 1.65 µM | 266 µM | – | inhibition [12]: 23%
O=c1cc(/C=C/c2ccc(O)c(O)c2)oc2cc(O)ccc12 | 18 µM | – | 51 µM | 0.3 µM | 0.61 µM | 10.1 µM | 0.29 µM | IC50 [15]: 114 µM
O=c1cc(/C=C/c2ccccc2)oc2cc(O)ccc12 | 72.3 µM | inactive | – | – | – | – | – | inhibition [3]: 40%; Activity [11]: inactive; Activity [12]: inactive; Activity [19]: inactive; Activity [20]: inactive
O=c1c(O)c(-c2ccc(O)c(O)c2)oc2cc(O)cc(O)c12 [QUERCETIN] | 1.1 µM | – | 47.3 µM | 0.26 µM | 0.44 µM | 5.3 µM | 1.95 µM | IC50 [15]: 785 µM
O=c1cc(/C=C/c2ccccc2)oc2ccccc12 | – | inactive | – | – | – | – | – | inhibition [21]: 27%; Activity [3]: inactive; inhibition [22]: 10%; Activity [23]: inactive; Activity [7]: inactive; inhibition [24]: 27%
C[C@@H]1O[C@@H](OC[C@H]2O[C@@H](Oc3c(-c4ccc(O)c(O)c4)oc4cc(O)cc(O)c4c3=O)[C@H](O)[C@@H](O)[C@@H]2O)[C@H](O)[C@H](O)[C@H]1O [RUTIN] | – | – | – | – | – | – | 3.66 µM | –
O=c1cc(/C=C/c2ccc(O)c(O)c2)oc2ccccc12 | 32.1 µM | – | 71.3 µM | 0.24 µM | 0.44 µM | 7.9 µM | 0.34 µM | IC50 [15]: 183 µM
O=c1c2ccccc2[se]n1-c1ccccc1 [EBSELEN] | – | – | – | 0.91 µM | 4.63 µM | – | – | –
O=c1cc(/C=C/c2ccc(O)c(O)c2)oc2cc(O)cc(O)c12 | 3.9 µM | – | 48.9 µM | 0.26 µM | 0.63 µM | 6.5 µM | 0.51 µM | IC50 [15]: 50.3 µM
O=c1cc(/C=C/c2ccc(O)cc2)oc2cccc(O)c12 | – | – | – | 1.04 µM | 0.98 µM | – | – | Activity [10]: inactive; inhibition [4]: 40%; inhibition [25]: 29%; inhibition [26]: 29%; Activity [27]: inactive
O=c1cc(/C=C/c2ccc(O)cc2)oc2ccccc12 | – | inactive | – | 1.2 µM | 1.23 µM | 245 µM | – | inhibition [3]: 32%; inhibition [28]: 34%; inhibition [12]: 46%
O=c1cc(/C=C/c2ccccc2)oc2cccc(O)c12 | – | inactive | – | – | – | – | – | Activity [2]: inactive; Activity [3]: inactive; inhibition [5]: 17%; Activity [6]: inactive; Activity [27]: inactive; Activity [8]: inactive
O=c1cc(-c2ccccc2)oc2cc(O)ccc12 [7-HYDROXYFLAVONE] | 146 µM | inactive | – | – | – | – | – | Activity [3]: inactive; Activity [11]: inactive; Activity [12]: inactive; Activity [19]: inactive; Activity [20]: inactive
O=c1cc(/C=C/c2ccc(O)cc2)oc2cc(O)cc(O)c12 | 8.5 µM | – | 77.7 µM | 1.25 µM | 1.21 µM | 183 µM | – | inhibition [4]: 36%; inhibition [12]: 21%
O=c1cc(/C=C/c2ccccc2)oc2cc(O)cc(O)c12 | 5.7 µM | inactive | – | 46.6 µM | 40.6 µM | 163 µM | 73.9 µM | inhibition [3]: 27%
